Reference: ChEMBL document CHEMBL1148599, “Antitumor benzothiazoles. 26.(1) 2-(3,4-dimethoxyphenyl)-5-fluorobenzothiazole (GW 610, NSC 721648), a simple fluorinated 2-arylbenzothiazole, shows potent and selective inhibitory activity against lung, colon, and breast cancer cell lines” (2006)
Active and inactive are the calls of the source. The calls are words filed in the database; no cut-off is given here.

How the values were obtained:
MCF7 [1] = test: Antiproliferative activity against human breast cancer cell line MCF7; type: functional
How it was run: (§1)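 Cells kept in RPMI 1640 with 2 mM L-glutamine and 10% FCS at 37 °C, 5% CO2. Seeded 5 × 10³/well, left 24 h to adhere, then exposed 72 h to 0.1 nM–100 µM final (DMSO stocks diluted in medium, n = 8). MTT 400 µg/mL final added at dosing and at 72 h, 4 h at 37 °C. Formazan dissolved in DMSO:glycine pH 10.5, A550 read. GI50 from triplicate tests.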

MDA-MB-468 [2] = test: Antiproliferative activity against human breast cancer cell line MDA468; type: functional; how it was run: as §1
HCC 2998 [3] = test: Antiproliferative activity against human colon cancer cell line HCC2998; type: functional; how it was run: as §1
KM12 [4] = test: Antiproliferative activity against human colon cancer cell line KM12; type: functional; how it was run: as §1
MDA-MB-468 [5] = test: Ability to induce CYP1A1 protein expression in […] human breast cancer cell line MDA468; type: functional, cell-based
How it was run: (§2)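 Whole-cell lysates from untreated cultures and from cells exposed 24 h to 10 nM–10 µM compound. Protein-normalized samples heated 95 °C 5 min, run on 10% SDS-PAGE and electroblotted to PVDF. Probed with polyclonal anti-human CYP1A1/1A2 antiserum and an alkaline phosphatase secondary, developed with BCIP/NBT. Recombinant CYP1A1 served as positive control for the 52 kDa band.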

MCF7 [6] = test: Ability to induce CYP1A1 protein expression in […] human breast cancer cell line MCF7; type: functional, cell-based; how it was run: as §2
HCC 2998 [7] = test: Ability to induce CYP1A1 protein expression in sensitive human colon cancer cell line HCC2998; type: functional, cell-based; how it was run: as §2
KM12 [8] = test: Ability to induce CYP1A1 protein expression in sensitive human colon cancer cell line KM12; type: functional, cell-based; how it was run: as §2

SMILES | GI50 (MCF7 [1]) [nM] | GI50 (MDA-MB-468 [2]) [nM] | GI50 (HCC 2998 [3]) [nM] | GI50 (KM12 [4]) [nM] | Activity (MDA-MB-468 [5]) | Activity (MCF7 [6]) | Activity (HCC 2998 [7]) | Activity (KM12 [8])
COc1ccc(-c2nc3cc(F)ccc3s2)cc1 | 490 | 330 | 12400 | 24600 |  |  |  | 
COc1ccc(-c2nc3cc(F)ccc3s2)cc1C | 48 | 58 | 540 | 18600 |  |  |  | 
COc1ccc(-c2nc3cc(F)ccc3s2)cc1I | 820 | 360 | 940 | 6900 |  |  |  | 
Fc1ccc2sc(-c3ccc4c(c3)OCO4)nc2c1 | 20700 | 570 | 22300 | 25100 | Active | Active |  | 
c1ccc2sc(-c3ccc4c(c3)OCO4)nc2c1 | 57800 | 800 | 68300 | 98600 |  |  |  | 
COc1cc(-c2nc3cc(F)ccc3s2)cc(O)c1OC | 653 | 88 | 6490 | 47500 |  |  |  | 
Oc1ccc(-c2nc3ccccc3s2)cc1O | 2190 | 220 | 6990 | 15600 |  |  |  | 
COc1ccc(-c2nc3cc(Cl)ccc3s2)cc1OC | 27900 | 1000 | 4880 | 12400 |  |  |  | 
Cc1cc(-c2nc3cc(F)ccc3s2)ccc1N |  | < 0.1 | > 100000 | > 100000 |  |  |  | 
COc1ccc(-c2nc3ccc(F)cc3s2)cc1OC | 62 | 5 | 6210 | 24100 |  |  |  | 
Oc1ccc(-c2nc3cc(F)ccc3s2)cc1O | 720 | 190 | 1640 | 13000 |  |  |  | 
COc1ccc(-c2nc3cc(F)ccc3s2)cc1Br | 850 | 420 | 3450 | 6700 |  |  |  | 
COc1ccc(-c2nc3c(F)cccc3s2)cc1OC | 5 | 5 | 1060 | 850 |  |  |  | 
CCOc1cc(-c2nc3cc(F)ccc3s2)ccc1OC | 80 | 92 | 3320 | 5420 |  |  |  | 
CCOc1ccc(-c2nc3cc(F)ccc3s2)cc1OCC |  | 55 |  | 38500 |  |  |  | 
COc1ccc(-c2nc3cc(F)ccc3s2)c(OC)c1OC | 23 | 120 | 37 | 14200 |  |  |  | 
Cc1cc(-c2nc3ccccc3s2)ccc1N |  | < 0.1 | > 100000 | > 100000 |  |  |  | 
COc1cc(OC)cc(-c2nc3cc(F)ccc3s2)c1 | 1230 | 310 | 5210 | 7550 |  |  |  | 
COCOc1ccc(-c2nc3cc(F)ccc3s2)cc1OC | 65 | 48 | 53500 | 19200 |  |  |  | 
COc1ccc(-c2nc3cc(F)ccc3s2)cc1Cl | 760 | 480 | 2500 | 7050 |  |  |  | 
COc1cc(-c2nc3cc(F)ccc3s2)ccc1O | 750 | 170 | 1040 | 47300 |  |  |  | 
COc1cc(-c2nc3cc(F)ccc3s2)cc(OC)c1OC | 1.9 | 2.1 | 21100 | 13000 |  |  |  | 
COc1ccc(-c2nc3cc(F)ccc3s2)cc1F | 870 | 640 | 13700 | 20600 |  |  |  | 
COc1ccc(-c2nc3cc(F)ccc3s2)cc1O | 500 | 50 | 7600 | 18400 |  |  |  | 
COc1ccc(-c2nc3cc(F)ccc3s2)cc1OC |  | < 0.1 |  | 290 | Active | Active | inactive | inactive
COc1ccc(-c2nc3cc(Br)ccc3s2)cc1OC | 13600 | 770 | 20000 | 65200 |  |  |  | 
COc1ccc(-c2nc3ccccc3s2)cc1OC | 52700 | 530 | 42500 | 74200 | Active | Active |  | 
